# Compound activity as filed in PubChem BioAssay.
# PG9 Ab binder: PG9 antibody binding by small molecule; TR-FRET gp120-PG9 antibody binding; inhibition, % at 6.7 µM; 360,000 tested, 0.43% active; AID 624416; in the data active = inhibition above about 8.5%
# T cruzi inh: T. cruzi replication inhibition; T. cruzi beta-gal in NIH3T3, luminescence, 90 h; inhibition, % (test concentration not listed); 300,000 tested, 1.4% active; AID 1885;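 active = mean inhibition across valid replicates above about 55%, limit read from the data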;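 also: signal also drops with host cell toxicity which is not excluded here; higher percent means less beta-gal luminescence so fewer parasites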
#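 Read-out: Parasite load inhibition, % | Test system: Mouse NIH/3T3 fibroblasts infected with β-gal-expressing T. cruzi Tulahuen C4 | Amount: 5,000 cells/well | Medium: DMEM, 2% fetal bovine serum | Signal: GalScreen β-gal luminescence, detergent lysis, 60 min | Timing: 3 h attach, ≥90 h co-culture | Also added: Tulahuen C4 trypomastigotes, 5000/well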
# MIN6 prolif: induces beta-cell replication in MIN6 cells; proliferation, % at 10 µM; 330,000 tested, 0.29% active; AID 2380; MIN6 cells proliferation, ATPlite luminescence, 48 h; cells starved in 0.2% serum; 100% = growth in 10% serum;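 active = compounds whose signal lies at least 3.5 SD above the mean of all wells on their plate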
# NR1D1 modulator: modulators of human Rev-erb alpha DNA binding. activity, % at 10 µM. AID 1259318. P20393. 370,000 tested, 0.79% active. Rev-erbα–FITC-DNA binding, fluorescence polarization, 90 min;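 active = activity above about 14%, limit read from the data; passing the limit was not always enough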
# Target sequence (P20393 whole entry, looked up): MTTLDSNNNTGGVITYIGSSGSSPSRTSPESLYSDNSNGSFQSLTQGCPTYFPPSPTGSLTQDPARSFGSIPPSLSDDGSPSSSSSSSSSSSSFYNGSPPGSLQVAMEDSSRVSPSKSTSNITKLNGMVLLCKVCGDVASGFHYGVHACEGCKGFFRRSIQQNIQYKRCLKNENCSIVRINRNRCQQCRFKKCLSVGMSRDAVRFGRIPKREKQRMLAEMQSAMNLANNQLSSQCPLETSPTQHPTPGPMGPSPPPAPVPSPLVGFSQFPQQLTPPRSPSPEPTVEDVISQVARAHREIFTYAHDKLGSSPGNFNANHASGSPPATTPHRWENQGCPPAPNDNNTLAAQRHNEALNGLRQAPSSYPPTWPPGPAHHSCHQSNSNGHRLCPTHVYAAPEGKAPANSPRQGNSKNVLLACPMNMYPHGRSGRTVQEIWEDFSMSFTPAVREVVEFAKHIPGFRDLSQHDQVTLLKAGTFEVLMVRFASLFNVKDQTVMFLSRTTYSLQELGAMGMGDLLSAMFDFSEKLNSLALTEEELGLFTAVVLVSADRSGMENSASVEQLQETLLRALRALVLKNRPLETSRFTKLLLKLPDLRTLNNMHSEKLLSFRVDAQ
# hiPSC survival: enhancers of human iPSC single-cell survival; hiPSC single-cell survival, ATPlite luminescence; 100% = ROCK inhibitor wells, 0% = DMSO; survival enhancement, % at 20 µM; 360,000 tested, 0.044% active; AID 602274; in the data active = survival enhancement above about 18%;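 also: cells exposed to compounds for 16 hours before the ATP read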
# H9c2 TAG inh: reduces triacylglycerol accumulation in H9c2 cells | Nile Red lipid (TAG) fluorescence; cells loaded with 200 µM oleic acid | inhibition, % at 12.5 µM | 230,000 tested, 0.66% active | AID 651582;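 active = pattern-corrected inhibition of lipid staining of at least 50% with the nuclear-stain viability signal not falling by more than 50%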
# Hits are given with their value; – = inactive; · = no result shown. Shown are actives, neighbours in structure and some others; about 2.9% of the full set was active somewhere.
SMILES,PG9 Ab binder,T cruzi inh,MIN6 prolif,NR1D1 modulator,hiPSC survival,H9c2 TAG inh
COc1ccccc1CC(=O)Nc1ccc(-c2noc(COc3ccc(Br)cc3)n2)cc1,–,–,–,–,–,·
N=C1C(c2nc3ccccc3s2)=C(O)CN1C1CCC(O)CC1 (centres undefined),–,–,–,–,·,·
C/C=C/c1ccc(OCCCCN2CC(C)CC(C)C2)c(OC)c1 (centres undefined),–,55,–,–,–,–
CN(C)c1ccc(C(=S)N2CCN(S(=O)(=O)c3ccccc3)CC2)cc1,–,56.4,–,–,–,·
N#C/C(=C\c1ccc([N+](=O)[O-])o1)c1nc2ccccc2[nH]1,–,–,–,–,·,·
Cc1ccc(N2C(=O)C(NC(=O)c3ccccc3)(C(F)(F)F)C3=C2CC(C)(C)CC3=O)cc1 (centres undefined),–,–,–,–,–,·
COc1ccc(-c2cc(C(=O)N(C)CC(=O)Nc3cccc(F)c3)c3ccccc3n2)cc1,–,–,–,–,–,–
CCN(CC)CCNC(=O)c1cc2c(s1)-c1ccccc1SC2,–,54.9,–,–,–,·
Cn1c(/C(C#N)=C(\O)c2cc(Cl)sc2Cl)nc2ccccc21,–,–,–,–,–,·
CSC(=S)NN=C(C)c1cccc(C)n1,–,·,·,–,–,55
Cc1cccc(N=Nc2ccc(O)c3ncccc23)c1,–,–,–,–,–,82
CC1CCCC(NC(=O)CCS(=O)(=O)c2ccc3c(c2)NC(=O)CS3)C1C (centres undefined),–,–,–,–,–,·
CCc1ccccc1NC(=O)CSc1n[nH]c(C)c1[N+](=O)[O-],–,–,–,–,–,·
Cc1ccc2oc(=O)cc(CN3CCN(C/C=C/c4ccccc4)CC3)c2c1,–,57,–,–,–,–
COc1ccc(N(C)S(=O)(=O)c2cccc(C(=O)NCC3CCCCC3)c2)cc1,–,69,·,–,–,–
CCOc1ccc(S(=O)(=O)c2c(C(=O)c3ccccc3)cnc3cc4c(cc23)OCCO4)cc1,–,71,–,–,–,·
Cc1cc(OC(F)F)ccc1NC(=S)NCCc1ccccc1,–,–,–,–,–,–
CCCCCCOc1ccc(/C(C)=N/NC2=NCCN2)cc1[N+](=O)[O-],–,65.5,–,–,–,·
Clc1cccc(OCCN2CCNCC2)c1,–,58,–,–,–,·
CCOc1cc(C(=O)NC(C)Cc2cccs2)cc(OCC)c1OCC (centres undefined),–,–,–,–,–,·
Cc1occc1C(=O)NCCc1ccc(Cl)cc1,–,–,–,–,–,·
O=C(CCNS(=O)(=O)c1ccc(Br)s1)Nc1ccc(Cl)cc1,–,58,–,–,–,·
O=C(OCn1ncc(Cl)c(Cl)c1=O)c1cccc(C(F)(F)F)c1,·,–,–,·,75,·
COc1ccc(CC(=O)NNC2=Nc3cccc4cccc2c34)cc1OC,–,–,–,–,–,–
COc1ccc(C(C)(C)C)cc1NC(=O)COC(=O)c1cc(SC)ccc1Cl,–,–,–,–,–,·
SMILES,PG9 Ab binder,T cruzi inh,MIN6 prolif,NR1D1 modulator,hiPSC survival,H9c2 TAG inh
Cc1cccc(NC(=O)Nc2ccc(F)cc2)n1,–,–,–,–,–,·
c1cncc(CNc2nc(-c3cccnc3)nc3ccccc23)c1,–,–,–,–,–,·
Cc1cccc2c1Sc1ccc(Cl)cc1CC2N1CCNCC1 (centres undefined),·,63,–,·,·,·
COc1cc(S(=O)(=O)N2CCC(O)(c3cccc(C(F)(F)F)c3)CC2)ccc1-n1cnnn1,–,61,–,–,–,·
COc1cc([C@H]2c3[nH]c4ccccc4c3C[C@H]3C(=O)N4[C@@H](c5cc(OC)c(OC)c(OC)c5)c5[nH]c6ccccc6c5C[C@H]4C(=O)N23)cc(OC)c1OC,·,–,–,·,–,50
Cc1ccc(-c2c(C(=O)O)c(C(=O)O)c3n2CSC3)cc1,–,–,–,–,–,·
CCOC(=O)c1c(-c2ccccc2)c2cc(OC)ccc2n1CCCN(C)C,–,59,–,–,–,·
CCN(CC)CCSc1nc2ccccc2c(=S)n1-c1ccccc1,–,64,–,–,·,·
O=[N+]([O-])c1ccc(/C=C/C2=NN(c3ccccc3)C(c3ccco3)C2)o1 (centres undefined),–,61,·,–,–,–
CC(C)(C)c1ccc(OCCON2C(=O)CCC2=O)c(Cl)c1,–,–,–,–,–,–
